pIC50, pKi: −log10 of the molar value. Activity calls are given as the source filed them. The rule behind the calls is not given here.
Legend:
[1] = target: T1, Androgen receptor (Mus musculus) (UniProt P19091); assay: Agonist activity at mouse androgen receptor at 10 uM after 24 hrs by cell-based luciferase reporter gene assay relative to control
T1 sequence (whole entry): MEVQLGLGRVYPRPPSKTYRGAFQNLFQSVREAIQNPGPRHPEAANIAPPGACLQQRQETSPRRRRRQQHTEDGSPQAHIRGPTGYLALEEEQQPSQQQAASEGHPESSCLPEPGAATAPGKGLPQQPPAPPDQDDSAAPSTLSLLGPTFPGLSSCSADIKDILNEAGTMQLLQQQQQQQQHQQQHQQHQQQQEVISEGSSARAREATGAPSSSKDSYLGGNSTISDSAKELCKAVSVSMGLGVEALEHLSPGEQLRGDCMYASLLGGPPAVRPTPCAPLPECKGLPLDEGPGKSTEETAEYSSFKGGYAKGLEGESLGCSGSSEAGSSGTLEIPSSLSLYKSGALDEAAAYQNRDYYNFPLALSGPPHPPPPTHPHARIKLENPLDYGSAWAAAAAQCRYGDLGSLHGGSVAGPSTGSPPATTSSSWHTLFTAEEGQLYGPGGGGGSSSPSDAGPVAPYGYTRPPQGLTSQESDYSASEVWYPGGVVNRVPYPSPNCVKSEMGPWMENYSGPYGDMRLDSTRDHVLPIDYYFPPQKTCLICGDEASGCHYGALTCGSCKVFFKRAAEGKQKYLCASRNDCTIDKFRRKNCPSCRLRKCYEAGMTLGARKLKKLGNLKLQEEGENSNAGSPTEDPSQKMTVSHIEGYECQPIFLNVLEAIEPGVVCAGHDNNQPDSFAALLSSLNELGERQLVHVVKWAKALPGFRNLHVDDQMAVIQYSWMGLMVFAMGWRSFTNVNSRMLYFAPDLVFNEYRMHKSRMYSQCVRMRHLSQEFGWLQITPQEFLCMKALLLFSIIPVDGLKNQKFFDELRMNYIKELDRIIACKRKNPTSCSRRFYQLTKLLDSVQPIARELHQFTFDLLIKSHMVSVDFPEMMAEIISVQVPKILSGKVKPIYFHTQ
How it was run: (§1)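 Transcriptional activity is expressed as a percentage after 10 μM compound, given alone for agonist mode or with 10 nM DHT for antagonist mode. Data are from triplicate experiments.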

[2] = target: T1, Androgen receptor (Mus musculus); assay: Antagonist activity against mouse androgen receptor assessed as reduction of 10 nM DHT-induced transcriptional activity at 10 uM after 24 hrs by cell-based luciferase reporter gene assay relative to control; how it was run: as §1
Androgen receptor [3] = target: T2, Androgen receptor (Mus musculus, UniProt P19091); assay: Antagonist activity at mouse androgen receptor assessed as inhibition of transactivation after 24 hrs by cell-based luciferase reporter gene assay
T2 sequence (P19091 whole entry): T1 sequence (whole entry)

LNCaP [4] = assay: Cytotoxicity against human androgen-dependent LNCAP cells at 10 uM after 7 days by MTS/PMS assay relative to control; assay type: functional; conditions: 168 h, read-out: GI
PPC-1 = assay: Cytotoxicity against human androgen-independent/AR-negative PPC1 cells after 3 days by MTS/PMS assay; assay type: functional, cell-based
MEF = assay: Cytotoxicity against mouse MEF cells at 10 uM after 4 days by MTS/PMS assay; assay type: cell-based; conditions: 96 h
[5] = target: T3, Androgen receptor (Homo sapiens) (UniProt P10275); assay: Inhibition of androgen receptor-mediated SRC2 coactivator recruitment in human PPC1 cells at 10 uM after 1 hr by DAPI staining-based fluorescence microscopic analysis; assay type: cell-based; conditions: PPC-1
T3 sequence (whole entry): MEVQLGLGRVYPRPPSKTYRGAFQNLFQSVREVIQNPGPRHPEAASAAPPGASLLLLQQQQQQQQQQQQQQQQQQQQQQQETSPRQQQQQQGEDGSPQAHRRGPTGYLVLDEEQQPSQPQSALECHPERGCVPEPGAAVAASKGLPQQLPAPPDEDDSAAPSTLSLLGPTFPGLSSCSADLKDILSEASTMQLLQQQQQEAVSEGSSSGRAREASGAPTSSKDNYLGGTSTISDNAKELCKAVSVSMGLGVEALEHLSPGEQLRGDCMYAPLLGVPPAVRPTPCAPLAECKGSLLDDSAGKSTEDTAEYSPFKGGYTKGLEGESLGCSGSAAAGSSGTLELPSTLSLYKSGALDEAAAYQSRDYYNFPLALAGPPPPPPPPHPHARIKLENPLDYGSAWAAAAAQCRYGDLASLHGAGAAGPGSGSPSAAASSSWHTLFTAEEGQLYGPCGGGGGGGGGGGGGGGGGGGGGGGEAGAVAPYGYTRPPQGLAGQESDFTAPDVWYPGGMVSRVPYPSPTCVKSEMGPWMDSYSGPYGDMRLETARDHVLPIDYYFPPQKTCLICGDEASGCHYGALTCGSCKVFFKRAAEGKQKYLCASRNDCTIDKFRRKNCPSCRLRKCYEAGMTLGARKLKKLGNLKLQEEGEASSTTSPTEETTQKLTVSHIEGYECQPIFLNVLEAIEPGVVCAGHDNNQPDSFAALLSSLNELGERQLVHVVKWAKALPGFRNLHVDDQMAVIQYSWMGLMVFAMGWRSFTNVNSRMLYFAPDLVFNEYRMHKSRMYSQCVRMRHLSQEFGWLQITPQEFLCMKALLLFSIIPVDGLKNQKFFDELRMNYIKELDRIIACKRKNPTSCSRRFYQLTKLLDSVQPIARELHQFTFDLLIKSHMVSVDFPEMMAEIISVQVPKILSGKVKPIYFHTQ

[6] = target: T3, Androgen receptor (Homo sapiens); assay: Inhibition of DHT-induced androgen receptor-mediated GFP-AR protein nuclear translocation in human PPC1 cells at 10 uM after 1 hr by DAPI staining-based fluorescence microscopic analysis; assay type: cell-based; conditions: PPC-1
LNCaP [7] = assay: Cytotoxicity against human androgen-dependent LNCAP cells after 6 days by MTS/PMS assay; assay type: functional, cell-based; conditions: 144 h
Androgen receptor [8] = target: T2, Androgen receptor; assay: Displacement of [3H] ]5alpha-DHT from mouse androgen receptor expressed in monkey COS7 cells after 2 hrs by scintillation counting analysis; assay type: cell-based, COS-7
[9] = target: T3, Androgen receptor (Homo sapiens); assay: Inhibition of androgen receptor-mediated SRC1 coactivator recruitment in human PPC1 cells at 10 uM after 1 hr by DAPI staining-based fluorescence microscopic analysis; assay type: cell-based; conditions: PPC-1
[10] = Cytotoxicity against human androgen-independent/AR-positive C4-2 cells […] after 4 days by MTS/PMS assay; assay type: functional, cell-based; conditions: LNCaP C4-2, 96 h

Compound: Cc1cccc(NC(=O)c2ccc(N3CCc4cc(OCc5ccccc5)ccc4C3)nc2)n1
- Activity [1]: 4.5%
- inhibition [2]: 61.3%

Compound: O=C(Nc1ccccc1)c1ccc(C(=O)N2CCc3ccccc3C2)nc1
- Activity [1]: 7.8%
- inhibition [2]: 33.1%

Compound: CCOc1c(Cl)c(Cl)c2c(c1OCc1ccccc1)CCN(c1ccc(C(=O)Nc3cccc(C)n3)cn1)C2
- Activity [1]: 1%
- inhibition [2]: 86.4%

Compound: COc1cc2c(cc1OC)CN(c1ccc(C(=O)Nc3ccc(C)cn3)cn1)CC2
- Activity [1]: 2.8%
- inhibition [2]: 67.6%

Compound: COc1cccc(NC(=O)c2ccc(N3CCc4cc(OC)ccc4C3)nc2)c1
- Activity [1]: 3.1%
- inhibition [2]: 95.7%

Compound: Cc1cccnc1NC(=O)c1ccc(Cl)nc1
- Activity [1]: 3.8%
- inhibition [2]: 0.6%

Compound: COc1ccccc1NC(=O)c1ccc(N2CCc3ccccc3C2)nc1
- Activity [1]: 7.4%
- inhibition [2]: 59%

Compound: CCOc1ccc2c(c1)CCN(c1ccc(C(=O)Nc3cccc(C)n3)cn1)C2
- pIC50 (Androgen receptor [3]): 6.34
- inhibition of growth at 10 µM (LNCaP [4]): 80%
- Activity [1]: 3.9%
- Activity (PPC-1): inactive
- Activity (MEF): Non-toxic
- inhibition [2]: 95.1%
- inhibition [5]: Active
- inhibition [6]: Active
- pIC50 (LNCaP [7]): 5.83
- pKi (Androgen receptor [8]): < 4.30
- inhibition [9]: Active
- pIC50 [10]: 4.93

Compound: COc1cccc(NC(=O)c2ccc(N3CCc4ccccc4C3)nc2)c1
- Activity [1]: 13.6%
- inhibition [2]: 80.4%

Compound: Cc1ccnc(N(C)C(=O)c2ccc(N3CCc4ccccc4C3)nc2)c1
- Activity [1]: 12.1%
- inhibition [2]: 32.5%

Compound: Cc1ccc(NC(=O)c2ccc(N3CCc4ccccc4C3)nc2)nc1
- Activity [1]: 3%
- inhibition [2]: 90.2%

Compound: COc1cc2c(cc1OC)CN(c1ccc(C(=O)Nc3ccccn3)cn1)CC2
- Activity [1]: 2.5%
- inhibition [2]: 84.5%

Compound: COc1ccc(CNC(=O)c2ccc(N3CCCCC3)nc2)cc1
- Activity [1]: 11.1%
- inhibition [2]: 19.4%

Compound: COc1ccc(NC(=O)c2ccc(N3CCc4ccccc4C3)nc2)cn1
- Activity [1]: 7.2%
- inhibition [2]: 79.6%

Compound: CCOc1ccc2c(c1)CCN(c1ccc(C(=O)Nc3cccc(OC)c3)cn1)C2
- Activity [1]: 4%
- inhibition [2]: 95.6%

Compound: COc1cc2c(c(OC)c1OC)CCN(c1ccc(C(=O)Nc3cccc(C)n3)cn1)C2
- Activity [1]: 0.8%
- inhibition [2]: 89.1%

Compound: COc1ccccc1N(C)C(=O)c1ccc(N2CCc3ccccc3C2)nc1
- Activity [1]: 9%
- inhibition [2]: 48.8%

Compound: Cc1cccc(NC(=O)c2ccc(N3CCc4cc(OC(C)C)ccc4C3)nc2)n1
- Activity [1]: 3.5%
- inhibition [2]: 95.3%

Compound: O=C(Nc1ccccn1)c1ccc(Cl)nc1
- Activity [1]: 4.9%
- inhibition [2]: inactive

Compound: COc1cc2c(cc1OC)CN(c1ccc(C(=O)Nc3cc(C)ccn3)cn1)CC2
- Activity [1]: 2.7%
- inhibition [2]: 88.3%

Compound: COc1cc2c(cc1OC)CN(c1ccc(C(=O)Nc3cccc(C)n3)cn1)CC2
- Activity [1]: 2.1%
- inhibition [2]: 94.4%

Compound: O=C(Nc1ccccc1)c1ccc(N2CCc3ccccc3C2)nc1
- Activity [1]: 8.7%
- inhibition [2]: 68.9%

Compound: COc1cccc(N(C)C(=O)c2ccc(N3CCc4ccccc4C3)nc2)c1
- Activity [1]: 12.5%
- inhibition [2]: 46.4%

Compound: CCOc1ccc2c(c1OCC)CCN(c1ccc(C(=O)Nc3cccc(C)n3)cn1)C2
- Activity [1]: 1%
- inhibition [2]: 88.3%

Compound: Cc1ccccc1N(C)C(=O)c1ccc(N2CCc3ccccc3C2)nc1
- Activity [1]: 11.7%
- inhibition [2]: 48.2%

Compound: COc1cccc(NC(=O)c2ccc(N3CCc4c(ccc(OC)c4OC)C3)nc2)c1
- Activity [1]: 3.9%
- inhibition [2]: 96.6%

Compound: Cc1cccc(NC(=O)c2ccc(N3CCCCC3)nc2)n1
- Activity [1]: 6.8%
- inhibition [2]: 65.7%

Compound: COc1cc2c(cc1OC)CN(c1ccc(C(=O)Nc3ncccc3C)cn1)CC2
- Activity [1]: 3.1%
- inhibition [2]: 60.9%

Compound: O=C(Nc1ccccn1)c1ccc(N2CCc3ccccc3C2)nc1
- Activity [1]: 5.6%
- inhibition [2]: 86.4%

Compound: Cc1cccc(NC(=O)c2ccc(N3CCN(C)CC3)nc2)n1
- Activity [1]: 14.1%
- inhibition [2]: inactive

Compound: O=C(Nc1ccccn1)c1ccc(C(=O)N2CCc3ccccc3C2)nc1
- Activity [1]: 15%
- inhibition [2]: 4.5%

Compound: Cc1ccnc(NC(=O)c2ccc(Cl)nc2)c1
- Activity [1]: 6.4%
- inhibition [2]: inactive

Compound: CCOc1ccc2c(c1OCc1ccccc1)CCN(c1ccc(C(=O)Nc3cccc(OC)c3)cn1)C2
- Activity [1]: 0.5%
- inhibition [2]: 78.6%

Compound: COc1ccc2c(c1)CCN(c1ccc(C(=O)Nc3ccc(C)cn3)cn1)C2
- Activity [1]: 5.2%
- inhibition [2]: 86.9%

Compound: O=C(Nc1ncccn1)c1ccc(N2CCc3ccccc3C2)nc1
- Activity [1]: 9.4%
- inhibition [2]: 27.5%

Compound: COc1ccc(CNC(=O)c2ccc(N3CCc4ccccc4C3)nc2)cc1
- Activity [1]: 9%
- inhibition [2]: 58.2%

Compound: Cc1ccnc(NC(=O)c2ccc(N3CCc4ccccc4C3)nc2)c1
- Activity [1]: 3.6%
- inhibition [2]: 58.6%

Compound: CCOc1ccc2c(c1OCc1ccccc1)CCN(c1ccc(C(=O)Nc3cccc(C)n3)cn1)C2
- Activity [1]: 0.6%
- inhibition [2]: 92.9%

Compound: COc1ccc2c(c1)CCN(c1ccc(C(=O)Nc3cccc(C)n3)cn1)C2
- Activity [1]: 4%
- inhibition [2]: 94.9%

Compound: CCOc1ccc2c(c1OC)CCN(c1ccc(C(=O)Nc3cccc(C)n3)cn1)C2
- Activity [1]: 1.7%
- inhibition [2]: 91%

Compound: O=C(Nc1nccs1)c1ccc(N2CCc3ccccc3C2)nc1
- Activity [1]: 9.7%
- inhibition [2]: 57.4%

Compound: CCOc1ccc2c(c1OC)CCN(c1ccc(C(=O)Nc3cccc(OC)c3)cn1)C2
- Activity [1]: 1.8%
- inhibition [2]: 91.4%

Compound: Cc1cccnc1NC(=O)c1ccc(N2CCc3ccccc3C2)nc1
- Activity [1]: 5%
- inhibition [2]: 64.1%

Compound: CCOc1ccc2c(c1OCc1ccccc1)CCN(c1ccc(C(=O)N(C)c3cccc(C)n3)cn1)C2
- Activity [1]: 1.6%
- inhibition [2]: 77.5%

Compound: Cc1ccccc1NC(=O)c1ccc(N2CCc3ccccc3C2)nc1
- Activity [1]: 10.4%
- inhibition [2]: 49.7%

Compound: CCOc1c(Cl)c(Cl)c2c(c1OCC)CCN(c1ccc(C(=O)Nc3cccc(C)n3)cn1)C2
- Activity [1]: 2.6%
- inhibition [2]: 30.5%

Compound: Cc1ccc(NC(=O)c2ccc(Cl)nc2)nc1
- Activity [1]: 4.9%
- inhibition [2]: 43.1%

Compound: CCOc1ccc2c(c1OCC)CCN(c1ccc(C(=O)Nc3cccc(OC)c3)cn1)C2
- Activity [1]: 0.4%
- inhibition [2]: 87.9%

Compound: O=C(Nc1ccc(F)cc1)c1ccc(N2CCc3ccccc3C2)nc1
- Activity [1]: 7.1%
- inhibition [2]: 65.1%

From ChEMBL document CHEMBL2331274, “SAR based design of nicotinamides as a novel class of androgen receptor antagonists for prostate cancer” (J Med Chem, 2013)
